These results are taken from ChEMBL document CHEMBL1148781, “Phenylimidazole derivatives of 4-pyridone as dual inhibitors of bacterial enoyl-acyl carrier protein reductases FabI and FabK” (J Med Chem, 2007).

Experiment [1] has as its system K562. Description: Cytotoxicity against human K562 cells. The experiment is classed as functional, cell-based.
Experiment [2] is described as follows: Inhibition of Escherichia coli FabI. In outline: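 His-tagged E. coli FabI (gene from E. coli DH5α, expressed in E. coli TOP10 with arabinose induction, Ni-NTA purified) at 50 µg/mL in 100 mM sodium phosphate pH 7.4 with 0.25 mM crotonoyl-CoA and 0.4 mM NADH. Reaction started by enzyme addition; NADH consumption followed at 340 nm for 10 min at room temperature; IC50 = concentration halving activity.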

Experiment [3] deals with Streptococcus pneumoniae. Description: Antibacterial activity against Streptococcus pneumoniae KU197. The experiment is classed as functional. The method in brief: (§1)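 Broth microdilution per NCCLS M7-A6; MIC taken as lowest concentration preventing visible growth. Strains: S. aureus ATCC29213 and S. pneumoniae KU197 (PRSP).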
Experiment [4] addresses T1, Enoyl-(Acyl-carrier-protein) reductase (Streptococcus pneumoniae, UniProt Q9FBC5).
T1 sequence (Q9FBC5 whole entry): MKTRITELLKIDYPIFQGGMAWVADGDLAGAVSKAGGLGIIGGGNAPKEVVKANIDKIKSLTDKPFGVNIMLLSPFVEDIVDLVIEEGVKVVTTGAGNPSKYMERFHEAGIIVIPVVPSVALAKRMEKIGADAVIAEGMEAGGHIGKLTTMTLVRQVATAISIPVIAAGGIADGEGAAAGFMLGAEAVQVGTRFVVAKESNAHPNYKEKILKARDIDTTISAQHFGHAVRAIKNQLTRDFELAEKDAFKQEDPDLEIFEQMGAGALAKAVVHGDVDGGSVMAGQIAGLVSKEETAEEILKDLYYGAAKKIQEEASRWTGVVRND
Description: Inhibition of Streptococcus pneumoniae FabK. The method in brief: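 C-terminal His-tagged FabK from S. pneumoniae R6, expressed in E. coli BL21(DE3) with 1 mM IPTG, Ni-NTA purified, used at 2 µg/mL. Buffer 100 mM MES pH 7.0, 100 mM NH4Cl, 0.2 mM crotonoyl-CoA, 0.4 mM NADH; enzyme-initiated. Absorbance at 340 nm read for 10 min at room temperature; IC50 = concentration giving 50% activity reduction.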

Experiment [5] deals with Staphylococcus aureus. Kind of experiment: Antibacterial activity against Staphylococcus aureus ATCC 29213. Format: functional. The method in brief:
as §1

In brackets after ≈: the same amount, converted by molar mass.

Turning to `Cc1c(Cc2c(Cl)cccc2Cl)c(=O)ccn1C/C=C/c1ccc(-c2c[nH]c(CNC(=O)Nc3ncc(Br)s3)n2)cc1`, the results for the IC50 in experiment [1], in experiment [2] and in experiment [4] were > 69000 nM, 290 nM and 9000 nM, respectively. The MIC in experiment [3] and in experiment [5] was > 32 µg/mL each time.

On to `Cc1c(Cc2c(Cl)cccc2Cl)c(=O)ccn1CCc1ccc(-c2c[nH]c(CNC(=O)Nc3ncc[nH]3)n2)cc1`, for which the results for the IC50 in experiment [1], in experiment [2] and in experiment [4] were > 69000 nM, 930 nM and > 32000 nM, respectively. Besides, the MIC in experiment [3] and in experiment [5] was > 32 µg/mL in each case.

Take `CS(=O)(=O)c1ccc2nc(NC(=O)NCc3nc(-c4ccccc4)c[nH]3)sc2c1`: the IC50 – broadly, the concentration needed to halve the response being measured – in experiment [2] was > 32000 nM. For the same molecule, the MIC (usually the least concentration at which growth counts as inhibited) in experiment [5] is > 64 µg/mL.

Take `Cc1c(Cc2c(Cl)cccc2Cl)c(=O)ccn1/C=C/c1ccc(-c2c[nH]c(CNC(=O)Nc3ncc(Br)s3)n2)cc1`: the IC50 was > 69000 nM in experiment [1], > 32000 nM in experiment [2] and > 30000 nM in experiment [4].

Take `Cc1c(Cc2c(Cl)cccc2Cl)c(=O)ccn1CCc1ccc(-c2c[nH]c(CNC(=O)Nc3ncc(S(C)(=O)=O)s3)n2)cc1`: the IC50 in experiment [1] is > 69000 nM; in experiment [2], 310 nM; in experiment [4], 9.4 nM. For the same molecule, the MIC is 1 µg/mL (≈ 1.49 µM) in experiment [3] and > 32 µg/mL in experiment [5].

As to `Cc1c(Cc2c(Cl)cccc2Cl)c(=O)ccn1CCc1ccc(-c2c[nH]c(CNC(=O)Nc3ncc(Sc4ccccn4)s3)n2)cc1`, the IC50 in experiment [1] was > 69000 nM; in experiment [2] it was 560 nM; in experiment [4], 16 nM. Besides, the MIC in experiment [3] was 2 µg/mL (≈ 2.85 µM); in experiment [5], > 32 µg/mL.

Take `O=C(NCc1ncc(-c2cccc(Br)c2)[nH]1)Nc1ncc(Sc2ccccn2)s1`: the IC50 in experiment [2] is > 32000 nM; in experiment [4], 5.3 nM. The molecule also had an MIC in experiment [3] of 16 µg/mL (≈ 32.8 µM).

Turning to `O=C(NCc1ncc(-c2ccccc2)[nH]1)Nc1ncc(Sc2ccccn2)s1`, the IC50 in experiment [2] is > 32000 nM; in experiment [4] it was 42 nM. In experiment [3], this molecule gave an MIC of 2 µg/mL (≈ 4.9 µM).

In the case of `O=C([O-])COc1ccc(-c2cnc(CNC(=O)Nc3ncc(Sc4ccccn4)s3)[nH]2)cc1.[Na+]`, the IC50 is > 32000 nM in experiment [2] and 34 nM in experiment [4]. Further, the MIC in experiment [3] is > 32 µg/mL.

Consider `Cc1c(Cc2c(Cl)cccc2Cl)c(=O)ccn1Cc1ccc(-c2c[nH]c(CNC(=O)Nc3ncc(Br)s3)n2)cc1`, for which the IC50 in experiment [1] is > 69000 nM; in experiment [2] it was 820 nM; in experiment [4], 11000 nM. The MIC in experiment [3] and in experiment [5] was > 32 µg/mL throughout.

For `Oc1cc(Cl)ccc1Oc1ccc(Cl)cc1Cl` [TRICLOSAN], the IC50 in experiment [2] is 900 nM; in experiment [4], > 32000 nM. The MIC in experiment [5] worked out at 0.063 µg/mL (≈ 0.218 µM).

With `Cc1c(Cc2c(Cl)cccc2Cl)c(=O)ccn1CCCc1ccc(-c2c[nH]c(CNC(=O)Nc3ncc(Br)s3)n2)cc1`, the IC50 was > 69000 nM in experiment [1], 340 nM in experiment [2] and 6600 nM in experiment [4]. In addition, the MIC in experiment [3] and in experiment [5] was > 32 µg/mL throughout.

Turning to `O=C(NCc1ncc(-c2ccc(Br)cc2)[nH]1)Nc1ncc(Sc2ccccn2)s1`, the values for the IC50 in experiment [2] and in experiment [4] were > 32000 nM and 2.4 nM, respectively. Further, the MIC in experiment [3] was 0.25 µg/mL (≈ 0.513 µM).

Take `Cn1cc(CNC(=O)/C=C/c2cnc3c(c2)CCC(=O)N3)c2ccccc21`: the IC50 was 200 nM in experiment [2] and > 32000 nM in experiment [4]. Also, the MIC in experiment [3] was > 32 µg/mL; in experiment [5], 0.063 µg/mL (≈ 0.175 µM).

On to `Cc1c(Cc2c(Cl)cccc2Cl)c(=O)ccn1CCc1ccc(-c2c[nH]c(CNC(=O)Nc3ncc(Br)s3)n2)cc1`, for which the IC50 is > 69000 nM in experiment [1], 570 nM in experiment [2] and 29 nM in experiment [4]. Further, the MIC in experiment [3] was 8 µg/mL (≈ 11.9 µM); in experiment [5] it was > 32 µg/mL.

With `Cc1c(Cc2c(Cl)cccc2Cl)c(=O)ccn1CCc1ccc(-c2c[nH]c(CNC(=O)Nc3nc4ccc(S(C)(=O)=O)cc4s3)n2)cc1`, the IC50 was > 69000 nM in experiment [1], 380 nM in experiment [2] and 4.5 nM in experiment [4]. Moreover, the MIC in experiment [3] is 0.5 µg/mL (≈ 0.693 µM); in experiment [5], > 32 µg/mL.
